# Measurements published in the RNAGym collection of RNA variant scans (doi:10.1126/science.aae0568).
# Variants at the floor of the assay were thinned out.
# B1: tRNA (parent)
# chain: GUUCCGUUGGCGUAAUGGUAACGCGUCUCCCUCCUAAGGAGAAGACUGCGGGUUCGAGUCCCGUACGGAACG
# Variants of: B1
# Test: yeast fitness relative to wild type (ratio to wild type); higher = fitter; tRNA-Arg(CCU), competitive growth, 37 C, YPD
# Summary of the method: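 Start and end populations of a pooled competition were compared by 100-nucleotide paired-end sequencing of gene amplicons. The Saccharomyces cerevisiae strains carried tRNA-Arg(CCU) gene variants at the native genomic locus, synthesised with a 3% per-site mutation rate at 69 sites, and competed in YPD at 37°C for 24 hours in six parallel replicates. Darwinian fitness relative to wild type was based on the change in genotype frequencies. Genotypes required ≥ 100 starting reads, and estimates < 0.5 were set to 0.5.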
row,Variant,yeast fitness
1,GUUCCGUUGGCGUAAUGGUAACGCGUCUGCCUCCUGAAGAGAAGGCUGCGGGUUCGAGUCCCGUACGGAACG [C29G A36G G38A A45G],≤ 0.5
2,GUUCCGUUGGCGUAAUGGUAACGCGUCUACCUCCUAAGGAGAAGACUGCGGGUUCGACUCCCGUACAGAACG [C29A G58C G67A],0.589
3,GUUCCGUUGGCGUAAUGGUAACGCGUCUACCUCCUAAGGAGAAGACUGCGGGUUCGAGUCCCGUACGGUACG [C29A A69U],0.756
4,GUUCCGUUGGCGUAAUGGUAACGCGUCUACCUCCUAAGGAGAAGACUGCGGGUUCGAGUCCCGUACGGCACG [C29A A69C],0.679
5,GUUCCGUUGGCGUAAUGGUAACGCGUCUACCUCCUAAGGAGAAGACUGUGGGUUCGAGUCCCGUACGGAACG [C29A C49U],0.627
6,GUUCCGUUGGCGUAAUGGUAACGCGUCUACCUCCUAAGGAGAAGACCGCCGGUUCGCGUCCCGUACGGAACG [C29A U47C G50C A57C],0.582
7,GUUCCGUUGGCGUAAUGGUAACGCGUCUGCCUCCUUAGGAGAAGACUGUGGGUUCGAGUUCCGUACGGAACG [C29G A36U C49U C60U],≤ 0.5
8,GUUCCGUUGGCGUAAUGGUAACGCGUCUGCCUCCUAAGGAGAAGACUGCGGGUUCGAGUCCCGUACGGAACG [C29G],0.686
9,GUUCCGUUGGCGUAAUGGUAACGCGUCUACCUCCUAAGGAGAAGACUGAGGGUUCGAGUCCCGUACGGAGCG [C29A C49A A70G],≤ 0.5
10,GUUCCGUUGGCGUAAUGGUAACGCGUCUGCCUCCUGAGGAGAAGACUGCGGGUUUGAGUCCCGUACGGAACG [C29G A36G C55U],≤ 0.5
11,GUUCCGUUGGCGUAAUGGUAACGCGUCUGCCUCCUAGGGAGAAGACUGCGGGUUCGAGUCCCGUACGGAGCG [C29G A37G A70G],0.562
12,GUUCCGUUGGCGUAAUGGUAACGCGUCUAACUCCUAAGGAGAAGACUGCAGGUUCGAGUCCCGUACGGAACG [C29A C30A G50A],≤ 0.5
13,GUUCCGUUGGCGUAAUGGUAACGCGUCUACCUGCCAAGGAGAAGACUGUGGGUUCGCGUACCGUACGGAACG [C29A C33G U35C C49U A57C C60A],0.644
14,GUUCCGUUGGCGUAAUGGUAACGCGUCUAUCUCCUAAGGAGAAGACUGCGGGUUCGAGUCCCGUACGGAACG [C29A C30U],0.689
15,GUUCCGUUGGCGUAAUGGUAACGCGUCUACCUCCCAAGGAGAAGCCUGUGGGUUCGAGUCCCGUACGGAACG [C29A U35C A45C C49U],≤ 0.5
16,GUUCCGUUGGCGUAAUGGUAACGCGUCUACCUCCUAAGGAGAAGACUGCGGGUUCGAGUCCCGUAUGGAACG [C29A C66U],0.627
17,GUUCCGUUGGCGUAAUGGUAACGCGUCUACCUCCUAAGGAGAAGACUGCAGGUUCGAGUCCCGUACGGAACG [C29A G50A],0.678
18,GUUCCGUUGGCGUAAUGGUAACGCGUCUACCUCCUAAGGAGAAGAAUGCGGGUUAGGGUCCCGUACGGAACG [C29A C46A C55A A57G],≤ 0.5
19,GUUCCGUUGGCGUAAUGGUAACGCGUCUACCUCCUAAGAAGAAGACUGAGGGUUCGAGUCCCGUAGGGAACG [C29A G39A C49A C66G],≤ 0.5

row,Variant,yeast fitness
1,GUUCCGUUGGCGUAAUGGUAACGCGUCUACCUCCUAAGGAGAAGACUGGGGGUUUGAGUCCCGUACGGAACG [C29A C49G C55U],≤ 0.5
2,GUUCCGUUGGCGUAAUGGUAACGCGUCUACCUCCUAAGGAGAAAACUGCGGGUUCGAGUCCCGUACGGAGCG [C29A G44A A70G],0.804
3,GUUCCGUUGGCGUAAUGGUAACGCGUCUGCCUCCUGAGGAGAAGACUGCGGGUUCGAGUCCCGUCCGGAACG [C29G A36G A65C],≤ 0.5
4,GUUCCGUUGGCGUAAUGGUAACGCGUCUACCUCGUAAGGAGCAGACUGGGGGUUCGAGUCCCGUACGAAACG [C29A C34G A42C C49G G68A],≤ 0.5
5,GUUCCGUUGGCGUAAUGGUAACGCGUCUACCUCCCAAGGAGAAGUCUGCGGGUUCGAGUGCCCUACGGAACG [C29A U35C A45U C60G G63C],0.538
6,GUUCCGUUGGCGUAAUGGUAACGCGUCUACCUCCUAAGGAGAAGACUGAGGGUUCGAGUCCAGUAUGGAACG [C29A C49A C62A C66U],≤ 0.5
7,GUUCCGUUGGCGUAAUGGUAACGCGUCUGCCUCCUACGGAGAAGACUGCGGGUUCGAGUACCGUACGGAGCG [C29G A37C C60A A70G],≤ 0.5
8,GUUCCGUUGGCGUAAUGGUAACGCGUCUACCUCCUAAGGAGAAGACUGCGGGUUCGAGUCCUGUACGGAACG [C29A C62U],0.723
9,GUUCCGUUGGCGUAAUGGUAACGCGUCUACCUCCUAAGGAGAAGACUGCGGGUUUGAGUCCCGUACGGUACG [C29A C55U A69U],≤ 0.5
10,GUUCCGUUGGCGUAAUGGUAACGCGUCUACCUCCUAAGGAGAAGACUGCCGGUUCGAGUCCCGCACGGAACG [C29A G50C U64C],≤ 0.5
11,GUUCCGUUGGCGUAAUGGUAACGCGUCUACCUCCUAAGGAGAAGAGUGCGGGUUCGAGUCCCGUGCGGAUCG [C29A C46G A65G A70U],≤ 0.5
12,GUUCCGUUGGCGUAAUGGUAACGCGUCUACCUUCUAAGGAGAAGACAGCGGGUUCGUGUCCCGUACGGAACG [C29A C33U U47A A57U],≤ 0.5
13,GUUCCGUUGGCGUAAUGGUAACGCGUCUACCUGCUAAGGAGAAGACUGCGGGUUCGAGUCCCGUACGGAGCG [C29A C33G A70G],≤ 0.5
14,GUUCCGUUGGCGUAAUGGUAACGCGUCUAACUCCUAAGGAGAAGACUGCGGGUUCGAGUCCCGUACUGAACG [C29A C30A G67U],0.667
15,GUUCCGUUGGCGUAAUGGUAACGCGUCUAGCUCCUAAUGAGAAGACUGCGGGUUCGAGUCCCGUACGGAACG [C29A C30G G38U],≤ 0.5
16,GUUCCGUUGGCGUAAUGGUAACGCGUCUGCCUCCUUAGGAGAAGACUGCGGGUUCGAGUCCCGUUCGGAACG [C29G A36U A65U],≤ 0.5
17,GUUCCGUUGGCGUAAUGGUAACGCGUCUACCUCGUGAGGCGAAGACAGCGGGUUCGAGUCCCGCACGGAACG [C29A C34G A36G A40C U47A U64C],≤ 0.5
18,GUUCCGUUGGCGUAAUGGUAACGCGUCUACAUCCUAAGGUGAAGACUGUGGGUUCGAGUCCCGUACGGAACG [C29A C31A A40U C49U],≤ 0.5
